Test results published in ChEMBL document CHEMBL1141491, “Design, synthesis, and evaluation of novel ethambutol analogues” (2008).
≈ marks a conversion by molar mass, not a printed value.

Each molecule was assayed on Mycobacterium tuberculosis (assay: Antituberculosis activity against Mycobacterium tuberculosis H37Rv by microbroth dilution method).
Assay type: functional
Method in brief: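 M. tuberculosis H37Rv grown in Middlebrook 7H9 with 10% ADC to OD600 0.4–0.6, then diluted in 7H9 to OD600 0.01. This inoculum was added to 2-fold serial dilutions of compound and incubated 37 °C for 7 days. MIC90 was read visually as the concentration inhibiting 90% of growth.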

First: CC[C@@H](CO)NCCNC(C)(C)CO.Cl.Cl
Second: CC[C@@H](CO)NCCN[C@@](C)(CC)CO
The MIC90 of the first is 1.9-fold lower: 1.6 µg/mL for the first, 3.12 µg/mL (≈ 14.3 µM) for the second.

Going from CC[C@@H](CO)NCCN[C@H](CO)c1ccccc1.Cl.Cl to CC[C@@H](CO)NCCNC(CO)CO.Cl.Cl, the MIC90 falls from 50 µg/mL to 3.12 µg/mL (16-fold).

Going from C=CC[C@@](C)(CO)NCCN[C@@H](CC)CO.Cl.Cl to C=CC[C@@H](CO)NCCN[C@@H](CC)CO.Cl.Cl, the MIC90 rises from 6.25 µg/mL to 25 µg/mL (4-fold).

First: CC[C@@H](CO)NCCNC1(CO)CCCC1.Cl.Cl
Second: Cl.Cl.OCC1(NCCNC2(CO)CCCC2)CCCC1
The MIC90 of the first is 1.9-fold lower: 1.6 µg/mL for the first, 3.12 µg/mL for the second.

Compared with Br.Br.CC[C@@H](CO)NCCN[C@@H](CC)CO [ETHAMBUTOL HYDROBROMIDE], CC(C)(CO)NCCNC(C)(C)CO.Cl.Cl is 7.8-fold higher in MIC90: 0.8 µg/mL for the first, 6.25 µg/mL for the second.
